Data on ten compounds can be found in article PMC4430358 (Bioorganic & medicinal chemistry letters, 2015).

Molecules are shown by their SMILES. Entries after “also recorded” stand apart in the source; their conditions may differ.

The nature of data set [1]: Solubility in aqueous systems. In kind it is physicochemical.
A short description of data set [2]: Rat pharmacokinetics. Format: in vivo. Conditions: 1 mg/kg oral gavage in neat Labrasol; for plasma levels after oral gavage: LLOQ approximately 20 nM.
The subject of data set [3] is Sprague-Dawley rats. Briefly: Ozone rat model of pulmonary inflammation. In kind it is in vivo. Conditions: 1 mg/kg IV at t = 0, 5 and 9 h; 1 ppm ozone 4 h; BALF at 24 h. A digest of the protocol:
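Sprague-Dawley rats, n = 4 per cohort, given IV vehicle (negative and positive groups) or test compound at 1 mg/kg at t = 0. They were then exposed to air (negative) or 1 ppm ozone for 4 h and redosed at 5 and 9 h. At 24 h rats were sacrificed and BALF collected. Cells were spun down, Wright-Giemsa stained and counted. BALF protein was measured by Bradford assay.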

Data set [4] has as its target T1, CXCR2 (Homo sapiens, UniProt P25025).
T1 sequence (P25025 1-360): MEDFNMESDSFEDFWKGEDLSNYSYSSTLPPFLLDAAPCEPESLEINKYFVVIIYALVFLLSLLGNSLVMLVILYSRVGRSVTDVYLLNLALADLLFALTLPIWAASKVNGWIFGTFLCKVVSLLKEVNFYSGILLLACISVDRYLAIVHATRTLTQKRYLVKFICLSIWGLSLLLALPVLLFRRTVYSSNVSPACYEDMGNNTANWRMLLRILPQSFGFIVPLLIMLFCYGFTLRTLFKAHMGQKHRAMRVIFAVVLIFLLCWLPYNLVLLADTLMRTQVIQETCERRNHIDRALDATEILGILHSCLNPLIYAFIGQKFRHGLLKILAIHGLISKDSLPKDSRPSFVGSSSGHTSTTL
Description: PathHunter β-arrestin assay. In kind it is cell-based.

Data set [5] in a line: Metabolic stability in rat liver microsomes. In kind it is in vitro ADME. In a few lines: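 Test compound at 1 μM incubated with isolated rat liver microsomes for 60 min at 37 °C. Samples analysed by LC-MS at 0 and 60 min. Result expressed as percent parent remaining at 60 min.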
Data set [6] is described as follows: Metabolic stability in monkey liver microsomes. The conditions noted are these: Microsome stability (% remaining @ 60 min) monkey, 37°C, LC-MS. Format: in vitro ADME.
The subject of data set [7] is GROα-mediated intracellular calcium release in isolated human PMNs. Description: Inhibition of GROα-mediated intracellular calcium release in isolated human PMNs. Format: cell-based. Conditions: for fold drop in activity relative to compound 5: PMN calcium release assay; for activity in the PMN assay: compared to compound 5. Background: A change in cytosolic calcium serves as a functional read-out for many receptors and channels.

Data set [8] concerns healthy subjects. The conditions noted are these: clinical evaluation; cited from earlier work.

On to `O=C(Nc1ccc(F)cc1)c1ccc(SCc2ccccc2B(O)O)nc1` [Compound 5], for which the “solubility in aqueous systems” value in data set [1] is listed as “insolubility in aqueous systems”. Moreover, in data set [2], the “Rat PK AUC Oral” value is on record as “<LLOQ” and the “plasma levels after oral gavage” value is recorded as less than 20 nM.

For the compound `O=C(Nc1ccc(F)cc1)c1ccc(SCc2cc(OC(F)(F)F)ccc2B(O)O)nc1` [Compound 6, 6-(2-boronic acid-5-trifluoromethoxy-benzylsulfanyl)-N-(4-fluoro-phenyl)-nicotinamide], the “solubility in aqueous systems” value in data set [1] is given as “insolubility in aqueous systems”. In data set [2], the “Rat PK AUC Oral” value is given as “<LLOQ” and the “plasma levels after oral gavage” value was less than 20 nM. For the same compound, in data set [3], the “PMN influx to the lungs (BALF)” value was “significantly decreased PMN influx to the lungs to near undetectable levels; also recorded: potent inhibition of PMN recruitment; also recorded: potent inhibition of neutrophil influx” and the “macrophage influx (BALF)” value is “significantly decreased”. Further, the “mode of action” value in data set [4] was “full antagonist”. For the same compound, the fraction remaining at 1 h, 1 μM in data set [5] was more than 90%. In data set [6], this compound registered a share remaining at 1 h, 1 μM of more than 90%.

In the case of `O=C(Nc1ccc(F)cc1)c1ccc(SCCc2ccccc2B(O)O)nc1` [Compound 11], the “fold drop in activity relative to compound 5” value in data set [7] stood at 10 fold.

In the case of `O=C(Nc1ccc(F)cc1)c1ccc(SCc2cc(F)ccc2B(O)O)nc1` [Compound 15], in data set [7], the “activity in the PMN assay” value was “equipotent”.

For `COc1cc(CSc2ccc(C(=O)Nc3ccc(F)cc3)cn2)c(B(O)O)cc1OC` [Compound 12], the “activity in the PMN assay” value in data set [7] was “complete lack of activity”.

For the compound `O=C(Nc1ccc(F)cc1)c1ccc(SCc2cccc(B(O)O)c2)nc1` [Compound 8], the “fold drop in activity relative to compound 5” value in data set [7] stood at 30 fold.

For the compound `O=C(Nc1ccc(F)cc1)c1ccc(SCc2cc3c(cc2B(O)O)OCO3)nc1` [Compound 13], in data set [7], the “activity in the PMN assay” value is recorded as “complete lack of activity”.

As to `CC[C@@H](Nc1c(Nc2cccc(C(=O)N(C)C)c2O)c(=O)c1=O)c1ccc(C)o1` [navarixin], the “ozone inhalation-induced sputum PMN recruitment” value in data set [8] was “inhibited”.

Regarding `COc1ccc(B(O)O)c(CSc2ccc(C(=O)Nc3ccc(F)cc3)cn2)c1` [Compound 14], the “fold drop in activity relative to compound 5” value in data set [7] came out at 2 fold.

Regarding `O=C(Nc1ccc(F)cc1)c1ccc(SCCCCB(O)O)nc1` [Compound 10], in data set [7], the “fold drop in activity relative to compound 5” value is given as 18 fold.

One may read the amount remaining as the share of the starting amount still present when the sample was taken.
